Measurements published in ChEMBL document CHEMBL3797182, “In vitro evaluation of imidazo[4,5-c]quinolin-2-ones as gametocytocidal antimalarial agents” (Bioorg Med Chem Lett, 2016).

Experiments:
Plasmodium falciparum [1] = test: Gametocytocidal activity against chloroquine-sensitive late gametocytic stage (III to V) of Plasmodium falciparum 3D7 after 72 hrs by Alamar Blue assay; assay type: functional, organism-based; settings: 3D7, 72 h
How it was run: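 Late-stage (III–V) P. falciparum 3D7 gametocytes. AlamarBlue redox indicator reads cytosolic metabolic activity as a measure of gametocyte viability. 1536-well format, 11-point dose-response, duplicates. Torin 2 positive control, DMSO negative control.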

Plasmodium falciparum [2] = test: Antimalarial activity against chloroquine-sensitive asexual blood stage of Plasmodium falciparum 3D7 infected in RBC after 72 hrs by SYBR Green assay; assay type: functional, organism-based; settings: 3D7, 72 h
How it was run: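 Asexual blood-stage P. falciparum 3D7 (chloroquine-sensitive) parasites. 1536-well format, 11-point dose-response, duplicate tests. Torin 2 served as positive control and DMSO as negative control.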

HepG2 = test: Cytotoxicity against human HepG2 cells assessed as cell viability after 24 hrs; assay type: cell-based; settings: HepG2, 24 h
How it was run: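 HepG2 cell viability as general cytotoxicity. 1536-well, 11-point dose-response in duplicate, top concentration 46 μM. Torin 2 positive control, DMSO negative control.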

Plasmodium falciparum [3] = test: Selectivity ratio of IC50 for chloroquine-sensitive late gametocytic stage (III to V) of Plasmodium falciparum 3D7 to IC50 for chloroquine-sensitive asexual blood stage of Plasmodium falciparum 3D7; assay type: functional

| IC50 (Plasmodium falciparum [2]) | SMILES | IC50 (Plasmodium falciparum [1]) | IC50 (HepG2) | Ratio IC50 (Plasmodium falciparum [3]) |
| --- | --- | --- | --- | --- |
| 17 nM | Cn1c(=O)n(-c2cccc(C(F)(F)F)c2)c2c3cc(-c4cnc(N)nc4)ccc3ncc21 | 52 nM | 1.33 µM | – |
| 213 nM | Nc1ncc(-c2ccc3ncc4[nH]c(=O)n(-c5cccc(C(F)(F)F)c5)c4c3c2)cn1 | 450 nM | 2.54 µM | – |
| 65 nM | Cn1c(=O)n(-c2cccc(C(F)(F)F)c2)c2c3cc(-c4ccc5[nH]cnc5c4)ccc3ncc21 | 157 nM | 2.63 µM | – |
| 452 nM | Cn1c(=O)n(-c2cccc(C(F)(F)F)c2)c2c3cc(-c4ccc(S(N)(=O)=O)cc4)ccc3ncc21 | 816 nM | > 45 µM | 1 |
| 114 nM | Cn1c(=O)n(-c2cccc(C(F)(F)F)c2)c2c3cc(-c4ccc(O)cc4)ccc3ncc21 | 229 nM | 2.33 µM | 1 |
| 88 nM | COc1cccc(-n2c(=O)n(C)c3cnc4ccc(-c5ccc(N)nc5)cc4c32)c1 | 126 nM | 2.53 µM | – |
| 25 nM | CC(=O)Nc1ccc(-c2ccc3ncc4c(c3c2)n(-c2cccc(C(F)(F)F)c2)c(=O)n4C)cn1 | 42 nM | 3.98 µM | – |
| 95 nM | Cn1c(=O)n(-c2cccc(C(F)(F)F)c2)c2c3cc(-c4cccnc4)ccc3ncc21 | 236 nM | 10.3 µM | – |
| 21 nM | Cc1ccc(-c2ccc3ncc4c(c3c2)n(-c2cccc(C(F)(F)F)c2)c(=O)n4C)cn1 | 81 nM | 14.5 µM | – |
| 2580 nM | N#Cc1ccc(-c2ccc3ncc4[nH]c(=O)n(-c5cccc(C(F)(F)F)c5)c4c3c2)cc1 | 6330 nM | > 45 µM | 1 |
| 386 nM | N#Cc1ccc(-n2c(=O)[nH]c3cnc4ccc(-c5ccc(N)nc5)cc4c32)cc1 | 482 nM | > 45 µM | – |
| 781 nM | O=c1[nH]c2cnc3ccc(-c4ccc(O)cc4)cc3c2n1-c1cccc(C(F)(F)F)c1 | 1470 nM | 4.06 µM | 1 |
| 214 nM | O=c1[nH]c2cnc3ccc(-c4ccc5[nH]cnc5c4)cc3c2n1-c1cccc(C(F)(F)F)c1 | 347 nM | 3.24 µM | – |
| 832 nM | Cn1c(=O)n(C2CCCCC2)c2c3cc(-c4ccc(N)nc4)ccc3ncc21 | 1880 nM | 3.84 µM | – |
| 5780 nM | Cn1c(=O)n(-c2cccc(C(F)(F)F)c2)c2c3cc(-c4cnc5ccccc5c4)ccc3ncc21 | 5270 nM | 31.6 µM | – |
| 1350 nM | Nc1ccc(-c2ccc3ncc4[nH]c(=O)n(C5CCCCC5)c4c3c2)cn1 | 2870 nM | 6.5 µM | – |
| 93 nM | Cn1c(=O)n(-c2cccc(C(F)(F)F)c2)c2c3cc(-c4ccncc4)ccc3ncc21 | 359 nM | 1.73 µM | – |
| 77 nM | Cn1c(=O)n(-c2cccc(C(F)(F)F)c2)c2c3cc(-c4cccc(N)c4)ccc3ncc21 | 145 nM | 13.9 µM | 1 |
| 578 nM | Cn1c(=O)n(-c2cccc(C(F)(F)F)c2)c2c3cc(-c4ccc(S(C)(=O)=O)cc4)ccc3ncc21 | 855 nM | > 45 µM | 1 |
| 313 nM | O=c1[nH]c2cnc3ccc(-c4ccncc4)cc3c2n1-c1cccc(C(F)(F)F)c1 | 1140 nM | 1.5 µM | – |
| 5190 nM | Cc1ccc(-c2ccc3ncc4[nH]c(=O)n(-c5cccc(C(F)(F)F)c5)c4c3c2)cc1 | 7050 nM | > 45 µM | 1 |
| 91 nM | Nc1ccc(-c2ccc3ncc4[nH]c(=O)n(-c5cccc(C(F)(F)F)c5)c4c3c2)cn1 | 97 nM | 3.11 µM | – |
| 180 nM | Cc1ccc(-c2ccc3ncc4[nH]c(=O)n(-c5cccc(C(F)(F)F)c5)c4c3c2)cn1 | 320 nM | > 45 µM | – |
| 86 nM | Cn1c(=O)n(-c2cccc(C(F)(F)F)c2)c2c3cc(-c4ccc(N)cc4)ccc3ncc21 | 87 nM | 5.53 µM | 1 |
| 3930 nM | CCn1c(=O)n(-c2cccc(C(F)(F)F)c2)c2c3cc(-c4ccc(Cl)cc4)ccc3ncc21 | 10400 nM | > 45 µM | 1 |
| 109 nM | NC(=O)c1ccc(-c2ccc3ncc4[nH]c(=O)n(-c5cccc(C(F)(F)F)c5)c4c3c2)cc1 | 294 nM | > 45 µM | 1 |
| 17000 nM | Cn1c(=O)n(-c2cccc(C(F)(F)F)c2)c2c3ccccc3ncc21 | 3640 nM | > 45 µM | – |
| 5030 nM | O=c1[nH]c2cnc3ccccc3c2n1-c1cccc(C(F)(F)F)c1 | 7460 nM | > 45 µM | – |

| IC50 (Plasmodium falciparum [2]) | SMILES | IC50 (Plasmodium falciparum [1]) | IC50 (HepG2) | Ratio IC50 (Plasmodium falciparum [3]) |
| --- | --- | --- | --- | --- |
| 1160 nM | Cn1c(=O)n(C2CC2)c2c3cc(-c4ccc(N)nc4)ccc3ncc21 | 865 nM | 11.4 µM | – |
| 184 nM | Cn1c(=O)n(-c2cccc(C(F)(F)F)c2)c2c3cc(-c4cccc(C#N)c4)ccc3ncc21 | 2160 nM | > 45 µM | 11.7 |
| 412 nM | O=c1[nH]c2cnc3ccc(-c4ccc(O)nc4)cc3c2n1-c1cccc(C(F)(F)F)c1 | 4630 nM | > 45 µM | – |
| 104 nM | Cn1c(=O)n(-c2ccc(C(F)(F)F)cc2)c2c3cc(-c4ccc(N)nc4)ccc3ncc21 | 237 nM | > 45 µM | – |
| 98 nM | Cn1c(=O)n(-c2ccc(C#N)cc2)c2c3cc(-c4ccc(N)nc4)ccc3ncc21 | 118 nM | > 45 µM | – |
| 1160 nM | CS(=O)(=O)c1ccc(-c2ccc3ncc4[nH]c(=O)n(-c5cccc(C(F)(F)F)c5)c4c3c2)cc1 | 1110 nM | > 45 µM | 1 |
| 1690 nM | O=c1[nH]c2cnc3ccc(-c4ccc(Cl)cc4)cc3c2n1-c1cccc(C(F)(F)F)c1 | 3560 nM | > 45 µM | 1 |
| 7330 nM | Cn1c(=O)n(-c2cccc(C(F)(F)F)c2)c2c3cc(-c4ccc(C#N)cc4)ccc3ncc21 | 11000 nM | > 45 µM | 1 |
| 69 nM | Cn1c(=O)n(-c2ccccc2)c2c3cc(-c4ccc(N)nc4)ccc3ncc21 | 219 nM | 6.54 µM | – |
| 275 nM | Nc1cccc(-c2ccc3ncc4[nH]c(=O)n(-c5cccc(C(F)(F)F)c5)c4c3c2)c1 | 637 nM | 6.17 µM | 1 |
| 7 nM | Cn1c(=O)n(-c2cccc(C(F)(F)F)c2)c2c3cc(-c4ccc(N)nc4)ccc3ncc21 | 28 nM | 2.6 µM | 4 |
| 38 nM | Cn1c(=O)n(-c2cccc(C(F)(F)F)c2)c2c3cc(-c4ccc(C(N)=O)cc4)ccc3ncc21 | 497 nM | 4.69 µM | 10 |
| 283 nM | Nc1ccc(-c2ccc3ncc4[nH]c(=O)n(-c5cccc(C(F)(F)F)c5)c4c3c2)cc1 | 3270 nM | 7.23 µM | 11.6 |
| 4040 nM | O=c1[nH]c2cnc3ccc(-c4ccccc4)cc3c2n1-c1cccc(C(F)(F)F)c1 | 18400 nM | > 45 µM | 4.6 |
| 874 nM | N#Cc1cccc(-c2ccc3ncc4[nH]c(=O)n(-c5cccc(C(F)(F)F)c5)c4c3c2)c1 | 2790 nM | > 45 µM | 1 |
| 81 nM | CC(=O)Nc1ccc(-c2ccc3ncc4[nH]c(=O)n(-c5cccc(C(F)(F)F)c5)c4c3c2)cn1 | 186 nM | > 45 µM | – |
| 1570 nM | O=c1[nH]c2cnc3ccc(-c4ccc(F)cc4)cc3c2n1-c1cccc(C(F)(F)F)c1 | 1830 nM | > 45 µM | 1 |
| 530 nM | Nc1ccc(-c2ccc3ncc4[nH]c(=O)n(-c5ccc(C(F)(F)F)cc5)c4c3c2)cn1 | 576 nM | > 45 µM | – |
| 183 nM | CCn1c(=O)n(-c2cccc(C(F)(F)F)c2)c2c3cc(-c4ccc(N)nc4)ccc3ncc21 | 205 nM | 3.68 µM | – |
| 948 nM | NS(=O)(=O)c1ccc(-c2ccc3ncc4[nH]c(=O)n(-c5cccc(C(F)(F)F)c5)c4c3c2)cc1 | 2330 nM | > 45 µM | 1 |
| 158 nM | Cn1c(=O)n(-c2cccc(C(F)(F)F)c2)c2c3cc(-c4ccc(O)nc4)ccc3ncc21 | 294 nM | 23.5 µM | – |
| 15400 nM | O=c1[nH]c2cnc3ccc(-c4cnc5ccccc5c4)cc3c2n1-c1cccc(C(F)(F)F)c1 | 2350 nM | > 45 µM | – |
| 442 nM | Cn1c(=O)n(-c2cccc(C(F)(F)F)c2)c2c3cc(-c4ccccc4)ccc3ncc21 | 4710 nM | > 45 µM | 10.7 |
| 47 nM | COc1ccc(-n2c(=O)n(C)c3cnc4ccc(-c5ccc(N)nc5)cc4c32)cc1 | 148 nM | 2.34 µM | – |
| 1750 nM | Cn1c(=O)n(-c2cccc(C(F)(F)F)c2)c2c3cc(-c4ccc(Cl)cc4)ccc3ncc21 | 1860 nM | > 45 µM | 1 |
| 2820 nM | O=c1[nH]c2cnc3ccc(-c4cccnc4)cc3c2n1-c1cccc(C(F)(F)F)c1 | 11400 nM | 2.25 µM | – |
| 3180 nM | Cn1c(=O)n(-c2cccc(C(F)(F)F)c2)c2c3cc(-c4ccc(F)cc4)ccc3ncc21 | 5590 nM | > 45 µM | 1 |
